Measurements published in ChEMBL document CHEMBL1125533, “Novel 1-(pyridylphenyl)-1-phenyl-2-imidazolylethanols with topical antiinflammatory activity” (J Med Chem, 1992).

Columns and labels:
Mus musculus [1] = assay: (§1) In vivo inhibitory activity against A-23187 ear edema at a dose of 100 ug/ear; assay type: functional
In short: (§2)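 Topical mouse ear edema test at 100 µg/ear; the inflammogen is applied to one ear and the unchallenged ear serves as control. Mice are killed by cervical dislocation at set times, and 6 mm biopsy punches from each ear are weighed. Edema is the challenged-minus-unchallenged weight. Percent inhibition is [(C−T)/C]×100. Duplicate separate experiments, 10 animals per group; averages of two or more determinations.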

Mus musculus [2] = assay: (§3) In vivo inhibitory activity against arachidonic acid(AA) ear edema at a dose of 100 ug/ear; assay type: functional; in short: as §2
Cyclooxygenase = target: T1, Cyclooxygenase (Bos taurus, UniProt O62664+O62698); assay: Inhibitory activity against Prostaglandin G/H synthase (bovine seminal vesicles); assay type: protein assay
T1 sequence (O62664 whole entry): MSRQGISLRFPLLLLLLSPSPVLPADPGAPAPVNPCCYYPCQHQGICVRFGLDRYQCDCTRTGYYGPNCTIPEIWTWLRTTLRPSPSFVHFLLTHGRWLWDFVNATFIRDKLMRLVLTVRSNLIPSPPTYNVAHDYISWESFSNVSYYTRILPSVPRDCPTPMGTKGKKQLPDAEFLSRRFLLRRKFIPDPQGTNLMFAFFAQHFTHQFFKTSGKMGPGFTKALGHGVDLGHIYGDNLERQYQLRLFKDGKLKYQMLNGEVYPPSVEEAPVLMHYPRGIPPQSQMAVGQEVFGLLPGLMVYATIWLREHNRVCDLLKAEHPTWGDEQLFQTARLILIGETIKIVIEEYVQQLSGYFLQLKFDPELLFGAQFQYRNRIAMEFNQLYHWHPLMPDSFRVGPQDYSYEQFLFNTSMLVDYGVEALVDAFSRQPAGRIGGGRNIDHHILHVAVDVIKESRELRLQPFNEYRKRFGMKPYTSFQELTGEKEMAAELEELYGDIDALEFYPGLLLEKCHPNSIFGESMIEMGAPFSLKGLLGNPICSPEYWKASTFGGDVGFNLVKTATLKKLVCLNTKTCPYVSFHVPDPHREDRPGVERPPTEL
T1 sequence (O62698 whole entry): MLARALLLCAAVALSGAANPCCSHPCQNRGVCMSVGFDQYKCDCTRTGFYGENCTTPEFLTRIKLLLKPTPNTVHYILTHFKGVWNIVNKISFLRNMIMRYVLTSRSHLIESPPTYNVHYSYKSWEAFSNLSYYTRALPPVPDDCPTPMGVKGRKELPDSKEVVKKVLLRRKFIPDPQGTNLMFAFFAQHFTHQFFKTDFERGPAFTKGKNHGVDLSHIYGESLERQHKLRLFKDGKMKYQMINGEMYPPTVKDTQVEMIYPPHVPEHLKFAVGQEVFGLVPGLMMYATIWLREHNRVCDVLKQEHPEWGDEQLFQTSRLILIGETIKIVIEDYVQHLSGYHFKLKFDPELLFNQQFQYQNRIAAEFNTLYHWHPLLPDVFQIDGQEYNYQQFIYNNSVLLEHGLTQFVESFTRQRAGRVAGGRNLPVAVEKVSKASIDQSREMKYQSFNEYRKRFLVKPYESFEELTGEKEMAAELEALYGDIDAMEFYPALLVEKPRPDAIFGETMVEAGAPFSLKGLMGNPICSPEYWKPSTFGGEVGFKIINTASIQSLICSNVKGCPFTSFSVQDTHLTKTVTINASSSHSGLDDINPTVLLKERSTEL

Mus musculus [3] = assay: In vivo inhibitory activity against phorbol myristyl acetate (PMA) ear edema at a dose of 100 ug/ear; assay type: functional
In short: (§4)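 Mouse ear edema, topical: inflammation induced by PMA, A23187 or arachidonic acid on one ear, with the unchallenged ear as control. Mice were killed by cervical dislocation at set times after challenge, and 6 mm punches were weighed. Edema = challenged minus unchallenged punch weight. Percent inhibition = [(C−T)/C]×100 at 100 μg/ear. Duplicate separate experiments, 10 animals per group. Student's t test.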

[4] = target: T2, Polyunsaturated fatty acid 5-lipoxygenase (Rattus norvegicus, UniProt P12527); assay: Inhibitory activity against 5-lipoxygenase of RBL-1 cell line; assay type: cell-based
T2 sequence (P12527 whole entry): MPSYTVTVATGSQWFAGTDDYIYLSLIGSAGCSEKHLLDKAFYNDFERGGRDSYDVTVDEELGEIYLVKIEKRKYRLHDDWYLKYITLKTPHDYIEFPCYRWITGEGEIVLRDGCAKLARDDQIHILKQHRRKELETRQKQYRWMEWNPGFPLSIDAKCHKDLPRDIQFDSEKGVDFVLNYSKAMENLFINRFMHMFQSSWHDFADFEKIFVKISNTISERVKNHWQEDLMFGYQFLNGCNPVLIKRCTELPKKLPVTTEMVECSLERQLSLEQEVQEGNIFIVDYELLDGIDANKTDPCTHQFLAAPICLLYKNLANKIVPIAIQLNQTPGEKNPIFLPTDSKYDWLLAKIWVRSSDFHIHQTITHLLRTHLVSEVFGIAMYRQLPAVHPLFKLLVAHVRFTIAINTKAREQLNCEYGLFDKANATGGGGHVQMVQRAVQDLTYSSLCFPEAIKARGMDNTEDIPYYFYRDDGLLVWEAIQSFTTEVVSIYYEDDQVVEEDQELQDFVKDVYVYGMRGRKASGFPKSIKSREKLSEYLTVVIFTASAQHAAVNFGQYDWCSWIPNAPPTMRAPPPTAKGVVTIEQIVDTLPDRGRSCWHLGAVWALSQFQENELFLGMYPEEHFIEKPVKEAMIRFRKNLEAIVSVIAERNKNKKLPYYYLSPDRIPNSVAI

[5] = Partition coefficient (logP); assay type: physicochemical; conditions: octanol/water
In short: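 log P estimated from reversed-phase HPLC retention time. Calibration curve built from shake-flask octanol/water log P values of eight pyridines. Log RT vs log P was linear.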

Mus musculus [6] = assay: In vivo inhibitory activity in a phorbol myristyl acetate (PMA) ear edema model at a dose of 100 ug/ear; assay type: functional; in short: as §4
Mus musculus [7] = assay: as §1; assay type: functional; in short: as §4; remark: listed apart in the source
Mus musculus [8] = assay: as §3; assay type: functional; in short: as §4; remark: listed apart in the source

Row | Compound | logP [5] | Inhibition (Mus musculus [6]) [%] | also measured
1 | CC(=O)N1CCN(c2ccc(OCC3COC(Cn4ccnc4)(c4ccc(Cl)cc4Cl)O3)cc2)CC1 (stereo not given) [KETOCONAZOLE] | – | – | Inhibition (Mus musculus [1]): 8%; Inhibition (Mus musculus [2]): 10%; IC50 (Cyclooxygenase): > 750 µM; ED50 (Mus musculus [3]): 34 ug ear-1; IC50 [4]: > 25 µM
2 | OC(Cn1cccc1)(c1ccc(F)cc1)c1ccc(-c2ccncc2)cc1 (stereo not given) | 2.35 | 58 | –
3 | OCc1ccc(C(O)(Cn2ccnc2)c2ccc(-c3ccncc3)cc2)cc1 (stereo not given) | 2.4 | 24 | –
4 | Cc1ccc(C(O)(Cn2ccnc2)c2ccc(Br)cc2)cc1 (stereo not given) | 3.55 | 18 | –
5 | O=Cc1ccc(C(O)(Cn2ccnc2)c2ccc(-c3ccncc3)cc2)cc1 (stereo not given) | 2.38 | 67 | –
6 | OC(Cn1ccnc1)(c1ccc(F)cc1)c1ccc(Br)cc1 (stereo not given) | 3.42 | 29 | –
7 | OC(Cn1ccnc1)(c1ccc(F)cc1)c1ccc(F)cc1 | 2.95 | 50 | –
8 | Cc1ccc(C(O)(Cn2ccnc2)c2ccc(-c3ccncc3)cc2)cc1 (stereo not given) | 3.13 | 62 | Inhibition (Mus musculus [2]): 16%; ED50 (Mus musculus [7]): 13 ug ear-1; IC50 (Cyclooxygenase): > 750 µM; ED50 (Mus musculus [3]): 13.2 ug ear-1; IC50 [4]: > 25 µM
9 | OC(Cn1ccnc1)(c1ccc(-c2cccnc2)cc1)c1ccc(F)cc1F (stereo not given) | 3.31 | 52 | –
10 | COc1c(OC)c(OC(C)=O)c2cc(Cl)ccc2c1OC(C)=O [LONAPALENE] | – | 15 | ED50 (Mus musculus [7]): 32 ug ear-1; ED50 (Mus musculus [8]): 103 ug ear-1; IC50 (Cyclooxygenase): > 750 µM; IC50 [4]: 0.74 µM
11 | COC(C)(OC)c1ccc(C(O)(Cn2ccnc2)c2ccc(-c3ccncc3)cc2)cc1 (stereo not given) | 3.45 | 61 | –
12 | OC(Cn1ccnc1)(c1ccc(F)cc1)c1ccccc1-c1cccnc1 (stereo not given) | 3.26 | 62 | –
13 | OC(Cn1ccnc1)(c1ccc(F)cc1)c1ccccc1-c1ccncc1 (stereo not given) | 2.51 | 86 | –
14 | OC(Cn1cnc2ccccc21)(c1ccc(F)cc1)c1ccc(-c2ccncc2)cc1 (stereo not given) | 2.06 | 40 | –
15 | OC(Cn1ccnc1)(c1ccc(F)cc1)c1cccc(-c2ccccn2)c1 (stereo not given) | 3.34 | 61 | –
16 | OC(Cn1cccn1)(c1ccc(F)cc1)c1ccc(-c2ccncc2)cc1 (stereo not given) | 2.14 | 28 | –
17 | OC(Cn1ccnc1)(c1ccc(F)cc1)c1ccc(-c2ccncc2)cc1 (stereo not given) | 2.47 | 72 | ED50 (Mus musculus [7]): 21 ug ear-1; ED50 (Mus musculus [8]): 543 ug ear-1; IC50 (Cyclooxygenase): > 750 µM; ED50 (Mus musculus [3]): 4.6 ug ear-1; IC50 [4]: > 25 µM
18 | OC(CCc1ncc[nH]1)(c1ccc(F)cc1)c1ccc(F)cc1 | 3.13 | 52 | –
19 | Oc1ccc(C(O)(Cn2ccnc2)c2ccc(-c3ccncc3)cc2)cc1 (stereo not given) | 2.49 | 37 | –
20 | COC(=O)c1ccc(C(O)(Cn2ccnc2)c2ccc(-c3ccncc3)cc2)cc1 (stereo not given) | 2.61 | 62 | –
21 | CN(C)c1ccc(C(O)(Cn2ccnc2)c2ccc(-c3ccncc3)cc2)cc1 (stereo not given) | 3.29 | 34 | –
22 | OC(Cn1ccnc1)(c1ccc(-c2ccncc2)cc1)c1ccc(C(F)(F)F)cc1 (stereo not given) | 3.11 | 58 | –
23 | COc1ccc(C(O)(Cn2ccnc2)c2ccc(Br)cc2)cc1 (stereo not given) | 4.02 | 31 | –

Row | Compound | logP [5] | Inhibition (Mus musculus [6]) [%] | also measured
24 | OC(CN1CCCC1)(c1ccc(F)cc1)c1ccc(-c2ccncc2)cc1 (stereo not given) | 3.84 | 24 | –
25 | COc1ccc(C(O)(Cn2ccnc2)c2ccc(-c3ccncc3)cc2)cc1 (stereo not given) | 3.55 | 74 | –
26 | OC(Cn1ccnc1)(c1ccc(Br)cc1)c1ccc(F)cc1F (stereo not given) | 3.44 | 22 | –
27 | OC(Cn1ccnc1)(c1cccc(Br)c1)c1ccc(F)cc1F (stereo not given) | 3.6 | 42 | –
28 | OC(Cn1ccnc1)(c1ccc(-c2ccncc2)cc1)c1ccc(F)cc1F (stereo not given) | 2.54 | 73 | –
29 | OC(Cn1ccnc1)(c1ccc(Br)cc1)c1ccccc1Cl (stereo not given) | 3.87 | 26 | –
30 | OC(Cn1ccnc1)(c1ccc(F)cc1)c1cccc(-c2cccnc2)c1 (stereo not given) | 3.22 | 64 | –
31 | OC(Cn1ccnc1)(c1ccc(-c2ccccc2)cc1)c1ccc(-c2ccncc2)cc1 (stereo not given) | 3.86 | 49 | –
32 | CC(=O)c1ccc(C(O)(Cn2ccnc2)c2ccc(-c3ccncc3)cc2)cc1 (stereo not given) | 2.41 | 78 | –
33 | OC(Cn1ccnc1)(c1ccc(F)cc1)c1cccc(Br)c1 (stereo not given) | 3.3 | 38 | –
34 | OC(Cn1ccnc1)(c1ccccc1)c1ccc(Br)cc1 (stereo not given) | 3.35 | 37 | –
35 | OC(Cn1ccnc1)(c1ccc(Cl)cc1)c1ccc(-c2ccncc2)cc1 (stereo not given) | 3.27 | 58 | –
36 | COc1ccc2c(c1)c(CC(=O)O)c(C)n2C(=O)c1ccc(Cl)cc1 [INDOMETHACIN] | – | 10 | ED50 (Mus musculus [7]): 254 ug ear-1; ED50 (Mus musculus [8]): 902 ug ear-1; IC50 [4]: > 25 µM
37 | Oc1c(Cc2ccccc2)ccc2ccccc12 | – | – | ED50 (Mus musculus [7]): 5 ug ear-1; ED50 (Mus musculus [8]): 7 ug ear-1; IC50 (Cyclooxygenase): > 750 µM; ED50 (Mus musculus [3]): 764 ug ear-1
38 | OC(Cn1ccnc1)(c1ccc(F)cc1)c1ccc(-c2ccccc2)cc1 (stereo not given) | 4.23 | 25 | –
39 | OC(Cn1cncn1)(c1ccc(F)cc1)c1ccc(-c2ccncc2)cc1 (stereo not given) | 1.67 | 53 | –
40 | OC(Cn1ccnc1)(c1ccc(F)cc1)c1ccc(-c2ccccn2)cc1 (stereo not given) | 3.58 | 63 | –
41 | OC(Cn1ccnc1)(c1ccc(-c2ccncc2)cc1)c1ccccc1Cl (stereo not given) | 3.37 | 41 | –
42 | OC(Cn1ccnc1)(c1ccc(F)cc1)c1cccc(-c2ccncc2)c1 (stereo not given) | 2.91 | 74 | –
43 | OC(Cn1ccnc1)(c1ccc(-c2ccccn2)cc1)c1ccc(F)cc1F (stereo not given) | 3.65 | 51 | –
44 | OC(CN1CCOCC1)(c1ccc(F)cc1)c1ccc(-c2ccncc2)cc1 (stereo not given) | 2.82 | 41 | –
45 | OC(Cn1ccnc1)(c1ccccc1)c1ccc(-c2ccncc2)cc1 (stereo not given) | 2.29 | 69 | –
